The sample as a whole holds a higher share of hits than the screen did.
INS promoter act: activators of insulin promoter-driven GFP, primary screen, imaging, TRM-6 cells (human fetal islet line), eGFP reporter, cell count. 0.81% of 130,000 active. AID 1296, 2008. plate-scaled: unstimulated 0, stimulated control 100. activation, % at 2 µM;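 active = activation at 2 µM above a set limit, confirmed on inspection of the cell images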;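 note: share of cells whose green reporter signal exceeds an intensity cutoff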
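Assay system: TRM-6 human fetal islet cells, insulin promoter–eGFP reporter; Also added: 0.75 µM tamoxifen as reporter inducer; Schedule: 15 h tamoxifen pre-treatment, 48 h compound treatment at 37 °C; Signal: fixed-cell fluorescence microscopy, eGFP plus Hoechst; Read-out: percent activation from GFP-positive cell fraction; Control set: stimulated and unstimulated wells.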
Numbers stand for hits; - = inactive.

SMILES | INS promoter act
CCNC(=S)N(Cc1ccc2c(c1)OCO2)C1CC(=O)N(c2ccc(F)cc2)C1=O (stereo not drawn) | -
Cc1nc(C#N)c(N/N=C/c2cccc(Cl)c2)o1 | 300.0
CCCNC(=O)CC1Sc2ccccc2NC1=O (stereo not drawn) | -
CCOC(=O)C(C)Sc1nnc(NC(=O)c2ccc3c(c2)OCO3)s1 (stereo not drawn) | -
COc1cc(/C(C)=N/NC(=O)C(O)(c2ccccc2)c2ccccc2)ccc1O | -
Cc1cc(NC(=O)/C=C/c2ccc(F)cc2)n(-c2nc3ccccc3[nH]2)n1 | -
COCCn1nnnc1SCC(=O)Nc1ccc2c(c1)OCO2 | -
CCc1nnc(NC(=O)CSc2ccc(-c3ccco3)nn2)s1 | -
CCCCn1c2ccc(F)cc2c2nnc(NN)nc21 | -
COC(=O)c1cn(C(=O)c2ccc(Br)o2)c2ccccc12 | -
FC(F)(F)c1nnc(-c2ccccc2)nc1N1CCOCC1 | -
COc1ccc(Cl)cc1NC(=S)N(CCN1CCOCC1)C1CCN(C(C)=O)CC1 | -
CN(C)C=Nc1c(Br)cc(Br)c2nonc12 | 203
CC(=O)c1ccc(NC(=O)CCCN2C(=O)/C(=C/C(C)=C/c3ccccc3)SC2=S)cc1 | -
CCOC(=O)C1CCN(C(=O)CSc2nccc(C)n2)CC1 | -
O=C(O)c1cn(Cc2ccccc2)c2ccccc2c1=O | 383
COc1cc(-c2nc(CN3CCN(CC(C)C)C(=O)[C@@H]3C)c(C)o2)ccc1F | 270
CCOC(=O)C(Cc1c[nH]c2ccccc12)NC(=O)c1ccco1 (stereo not drawn) | -
CCC(CC)C(=O)Nc1nnc(SCC(=O)NC(C)(C)C)s1 | -
Cc1onc(C(=O)N2C(C)CCCC2C)c1[N+](=O)[O-] (stereo not drawn) | -
CC(C)c1noc2ncc(C(=O)c3cc(Cl)cc(Cl)c3O)cc12 | -
COC(=O)c1ccc(-c2ccco2)n1Cc1nc(-c2ccc(OC)c(OC)c2)oc1C | -
O=C(O)CCC(=O)NNC(=O)CCC(=O)NCc1ccccc1 | -
Cc1ccc(-c2nc(C(=O)O)cs2)cc1 | -
COC(=O)c1cn(C(=O)c2ccc(C)c(C)c2)c2ccccc12 | -
SMILES | INS promoter act
CCOC(=O)C1CN(S(=O)(=O)c2cccc(C(F)(F)F)c2)c2cc(CC(=O)OC)ccc2O1 (stereo not drawn) | -
CCN1CCN(S(=O)(=O)c2ccc(Cl)c(C(=O)NC(C)(C)C)c2)CC1 | -
CC1=CCC2COC(c3ccc[n+](Cc4ccccc4)c3)C1C2 (stereo not drawn) | -
CCn1c(CC(=O)Nc2ccccc2)nnc1SCC(=O)Nc1ccccc1C(=O)OC | -
CN(C)C(=O)C(NC(=O)c1ccccc1)=C(Cl)Cl | -
CCOC(=O)c1cnc(N2CCN(C(=O)OCC)CC2)[nH]c1=O | -
CC(C)(C)c1nc2ccccc2[nH]1 | -
CC(=O)COC(=O)c1cccc(N2C(=O)C3C4C=CC(C4)C3C2=O)c1 (stereo not drawn) | -
CCCN1C(=O)/C(=C/c2ccncc2)SC1=S | -
CCCCN(C(=O)Cn1nnc2ccccc21)C(C(=O)NCCOC)c1ccccc1 (stereo not drawn) | -
Cc1ccc2nc(/C(C#N)=C\c3ccc(Oc4ccc([N+](=O)[O-])cn4)cc3)[nH]c2c1 | -
Cc1cccc(CSCCNC(=O)c2ccc(CN3CCOCC3)cc2)c1 | -
O=C1C2C(C(=O)N1/N=C/c1ccc(N3CCCCC3)o1)C1C=CC2C12CC2 (stereo not drawn) | -
CCC(=O)Oc1c(-c2ccccc2)c2nc3ccccc3nc2c2ccccc12 | -
CN(C)c1nc(N)nc(CSc2nnnn2-c2ccc(F)cc2)n1 | -
Cn1nnnc1SCC(=O)Nc1ccccn1 | 93
O=C(Nc1ccccc1)c1ccc2c(c1)OCCO2 | -
c1ccc(-c2cc(-c3ccccc3)n3ncnc3n2)cc1 | -
Cn1nc(-c2ccc3c(c2)OCCO3)c2ccccc2c1=O | -
CCCn1c(SCC(=O)c2cc(C)ccc2C)n[nH]c1=O | 100
CCCCC(=O)N(CCOC)c1nnc(-c2ccc(OC)cc2)s1 | -
CC(CN(C)Cc1nc(Cc2cccc(C(F)(F)F)c2)no1)CN1CCCC1 (stereo not drawn) | -
CC(C)(CO)NC(=O)C(c1ccccc1)c1ccccc1 | 406
O=C(NCCCN1CCCC1=O)C1CCN(S(=O)(=O)N2CCOCC2)CC1 | -
Cc1cc(C)c(NC(=O)C2CCN(c3cnccn3)CC2)c(C)c1 | 481
SMILES | INS promoter act
O=C(O)CC1S/C(=N/N=C/c2ccc([N+](=O)[O-])cc2)N(c2ccc(O)cc2)C1=O (stereo not drawn) | -
CCN1CCS/C1=C/C=C/C1=[N+](CC)CCS1 | 233.3
COC(=O)c1ccc(OC)c(CSc2nnc(-c3ccc(C(C)(C)C)cc3)o2)c1 | 508.3
Cc1cc(C)n(C(=O)CCCCCCCCC(=O)n2nc(C)cc2C)n1 | -
FC(F)(F)c1cccc(-c2nnc(-c3ccccc3)c(N3CCOCC3)n2)c1 | 233.3
Cc1cc(C)cc(COn2ccnc2)c1 | -
NS(=O)(=O)c1ccc(CCNC(=O)COC(=O)/C=C/c2ccccc2Cl)cc1 | -
Cc1oc(-c2ccccc2F)nc1CN1CCC(C(=O)NC2CCCc3ccccc32)CC1 (stereo not drawn) | -
CCN(CC)c1ccc2c(Cl)c(Br)c(=O)oc2c1 | 133
CC(=O)Nc1sc(/C(C#N)=C/c2ccc(Cl)c(Cl)c2)nc1-c1ccc(C)cc1 | 223
CC(CN1CCCCC1)OC(=O)C(C)(c1ccccc1)c1ccccc1 (stereo not drawn) | -
COc1ccc(-c2c(C#N)c(N)nc3c2CCCC3)cc1OC | -
COc1ccc(C2(C)NC(=O)N(CC(=O)Nc3ccc4c(c3)OCO4)C2=O)cc1OC (stereo not drawn) | -
CCOC(=O)N1CCN(C(=O)/C=C/c2cccc([N+](=O)[O-])c2)CC1 | -
COn1c(=O)c(-c2cccs2)[n+]([O-])c2ccccc21 | 87.2
Cc1ccc(NC(=O)CSc2nnc(-c3cccnc3)n2CCN2CCCCC2)cc1 | -
CC(C)CNC(=O)c1cccc(NC(=O)C2CCCO2)c1 (stereo not drawn) | 438
O=S(=O)(c1ccccc1)N1CCN=C1SCc1ccccc1 | -
COc1cc(N2CCCC2)c(OC)cc1/C=C(/C#N)c1ccc(Br)cc1 | 87
C/C(=N\NC(=O)c1ccc(Cl)c(S(=O)(=O)Nc2ccccc2Cl)c1)c1ccncc1 | -
C=C(C)c1cccc(C(C)(C)NC(=O)N(C)C2CCN(C)CC2)c1 | 260
COc1cccc(-c2nnc(SCC(N)=O)n2-c2ccc(Cl)cc2)c1 | -
CC(=O)Nc1ccc(S(=O)(=O)NC(C)C(=O)NCCc2ccc(F)cc2)cc1 (stereo not drawn) | -
Cc1c(NC(=O)COC(=O)COc2ccc(Nc3ccccc3)cc2)c(=O)n(-c2ccccc2)n1C | -
Cc1ccc(CN2CCN(C(=O)c3ccncc3)CC2)cc1 | -
SMILES | INS promoter act
CCN1CCCC1CNCc1cccc(OC)c1OCc1ccccc1F (stereo not drawn) | -
CCN1/C(=C/C(C)=C/c2sc3ccccc3[n+]2CC)Sc2ccccc21 | 640.7
CCC(C)n1c(SCC(=O)Nc2cc(C(C)(C)C)nn2-c2ccccc2)nc2ccccc2c1=O (stereo not drawn) | -
CC1CN(CCOc2ccc([N+](=O)[O-])cc2)CC(C)O1 (stereo not drawn) | -
O=S(=O)(Nc1nc(-c2sccc2Cl)cs1)c1cc(Cl)ccc1Cl | -
O=C(c1c[nH]c2ccc(S(=O)(=O)N3CCC4(CC3)OCCO4)cc2c1=O)N1CCOCC1 | -
CCCN1Cc2cccc(C(=O)Nc3ccc(-c4nc5ccccc5[nH]4)cc3)c2C1=O | -
Cc1onc(-c2ccccc2Cl)c1C(=O)Nc1ccccc1N1CCOCC1 | 81
CCN(C(=O)c1cc(Cl)ccc1OC)c1ccccc1C | 543
Cn1c(NC(=O)Cc2cccc3ccccc23)cc(=O)n(C)c1=O | -
N#C/C(=C/c1ccc(N2CCCCCC2)o1)c1cccc(F)c1 | -
